# Test results as given in ChEMBL document CHEMBL2331484, “Synthesis and biological evaluation of scopoletin derivatives” (Bioorg Med Chem, 2013).
# The source made the active and inactive calls. The rule behind the calls is not given here.
# Key:
# [1] = species: Gallus gallus; test: Antiangiogenic activity in chicken embryo chorioallantoic membrane model assessed as inhibition of new blood vessel formation at 10 nmol/egg after 48 hrs by microscopy; format: functional, tissue-based
# Summary of the method: (§1)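 Fertilized chicken eggs incubated seven days at 37.5 °C, ~55% humidity, and the air sac membrane was detached. Sterile 5 × 5 mm filter paper soaked with DMSO or compound (5 and 10 nmol/egg) was air-dried and placed on the CAM. Eggs were sealed and reincubated. Fat emulsion (20%) was injected into the CAM and vessels photographed. Three independent experiments.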
# [2] = Inhibition of VEGF receptor signaling in HUVEC assessed a inhibition of VEGF-induced ERK1/2 phosphorylation pretreated at 10 to 50 umol/L for 30 mins before VEGF addition by Western blot analysis; format: cell-based; settings: Homo sapiens
# [3] = Inhibition of VEGF receptor signaling in HUVEC assessed a inhibition of VEGF-induced Akt phosphorylation pretreated at 10 to 50 umol/L for 30 mins before VEGF addition by Western blot analysis; format: cell-based; settings: Homo sapiens
# [4] = system: HUVEC; test: Effect on total p38 MAPK level in VEGF-stimulated HUVEC pretreated at 10 to 50 umol/L for 30 mins before VEGF addition by Western blot analysis; format: functional, cell-based; settings: Homo sapiens
# [5] = system: HUVEC; test: Antiangiogenic activity against HUVEC assessed as inhibition of VEGF-induced tube formation at 25 umol/L after 5 hrs by microscopy; format: functional, cell-based; settings: Homo sapiens
# Summary of the method: (§2)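 Matrigel-coated wells gelled 37 °C 30 min. DMSO or compound (final 25 µmol/L) added for 30 min before plating. After 5 h, enclosed complete tubes counted in five random fields by microscopy. Triplicate experiments, means ± SEM.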
# [6] = system: HuT78; test: Cytotoxicity against human HUT78 cells after 24 hrs by MTT assay; format: functional, cell-based; settings: HuT78, 24 h
# [7] = system: MKN-45; test: Cytotoxicity against human MKN45 cells after 24 hrs by MTT assay; format: functional, cell-based; settings: MKN-45, 24 h
# [8] = system: PANC-1; test: Inhibition of MMP-2 protein expression in human PANC1 cells at 10 to 50 umol/L after 24 hrs by SDS-PAGE analysis; format: functional, cell-based
# Summary of the method: (§3)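 Gelatin zymography of culture medium from equal numbers of PANC-1 cells exposed to compound for 24 h. Samples run non-reduced and unboiled on 10% polyacrylamide with 1 mg/mL gelatin. Gel washed in 2.5% Triton X-100 buffer, digested 14 h at 37 °C in Tris–HCl/CaCl2/ZnCl2 buffer pH 7.6, then Coomassie-stained. Clear bands imaged.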
# [9] = system: PBMC; test: Cytotoxicity against human PBMC after 24 hrs by MTT assay; format: cell-based
# [10] = system: HL-60; test: Cytotoxicity against human HL60 cells after 24 hrs by MTT assay; format: functional, cell-based; settings: HL-60, 24 h
# [11] = system: A-431; test: Cytotoxicity against human A431 cells after 24 hrs by MTT assay; format: functional, cell-based; settings: A-431, 24 h
# [12] = system: K562; test: Cytotoxicity against human K562 cells after 24 hrs by MTT assay; format: functional, cell-based; settings: K562, 24 h
# [13] = system: BXPC-3; test: Cytotoxicity against human BxPC3 cells after 24 hrs by MTT assay; format: functional, cell-based; settings: BXPC-3, 24 h
# [14] = system: HepG2; test: Cytotoxicity against human HepG2 cells after 24 hrs by MTT assay; format: functional, cell-based; settings: HepG2, 24 h
# [15] = system: MDA-MB-435; test: Cytotoxicity against human MDA-MB-435 cells after 24 hrs by MTT assay; format: functional, cell-based; settings: MDA-MB-435, 24 h
# [16] = system: HUVEC; test: Effect on total ERK1/2 level in VEGF-stimulated HUVEC pretreated at 10 to 50 umol/L for 30 mins before VEGF addition by Western blot analysis; format: functional, cell-based; settings: Homo sapiens
# [17] = system: PANC-1; test: Cytotoxicity against human PANC1 cells after 24 hrs by MTT assay; format: functional, cell-based; settings: PANC-1, 24 h
# [18] = system: HUVEC; test: Effect on total src level in VEGF-stimulated HUVEC pretreated at 10 to 50 umol/L for 30 mins before VEGF addition by Western blot analysis; format: functional, cell-based; settings: Homo sapiens
# [19] = system: HUVEC; test: Antiangiogenic activity against HUVEC assessed as inhibition of VEGF-induced migration at 25 umol/L after 20 hrs by microscopy; settings: Homo sapiens
# [20] = system: A549; test: Cytotoxicity against human A549 cells after 24 hrs by MTT assay; format: functional, cell-based; settings: A549, 24 h
# [21] = system: HUVEC; test: Antiproliferative activity against HUVEC assessed as growth inhibition rate after 24 hrs by MTT assay; format: functional, cell-based; settings: Homo sapiens
# Summary of the method: (§4)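 HUVECs (passages 3–5, primary cord isolates) seeded at 1 × 10⁴ cells/well. Medium replaced with M199 containing 1% FBS plus compound. Viability read by MTT after 24 h. Percent inhibition was calculated from A570 minus A630 of treated versus control wells, and IC50 determined. Triplicate experiments, means ± SEM.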
# [22] = system: PANC-1; test: Inhibition of MMP-9 protein expression in human PANC1 cells at 10 to 50 umol/L after 24 hrs by SDS-PAGE analysis; format: functional, cell-based; summary of the method: as §3
# [23] = target: MAP kinase p38 (Homo sapiens) (UniProt O15264+Q15759+Q16539+P53778); test: Inhibition of VEGF receptor signaling in VEGF-stimulated HUVEC assessed a effect on p38 MAPK phosphorylation pretreated at 10 to 50 umol/L for 30 mins before VEGF addition by Western blot analysis; format: protein assay
# [24] = system: HUVEC; test: Antiproliferative activity against HUVEC assessed as growth inhibition rate at 10 uM after 24 hrs by MTT assay; format: functional; settings: Homo sapiens, read-out: GI; summary of the method: as §4
# [25] = species: Gallus gallus; test: Antiangiogenic activity in chicken embryo chorioallantoic membrane model assessed as inhibition of new blood vessel formation at 5 nmol/egg after 48 hrs by microscopy; format: functional, tissue-based; summary of the method: as §1
# [26] = Cytotoxicity against human SHG44 cells after 24 hrs by MTT assay; format: functional, cell-based; settings: SHG-44, 24 h
# [27] = Inhibition of VEGF receptor signaling in VEGF-stimulated HUVEC assessed a effect on src phosphorylation pretreated at 10 to 50 umol/L for 30 mins before VEGF addition by Western blot analysis; format: cell-based; settings: Homo sapiens
# [28] = system: HUVEC; test: Antiproliferative activity against HUVEC assessed as growth inhibition rate at 100 uM after 24 hrs by MTT assay; format: functional; settings: Homo sapiens, read-out: GI; summary of the method: as §4
# [29] = system: HUVEC; test: Antiangiogenic activity against HUVEC assessed as inhibition of VEGF-induced branching and network formation at 25 umol/L after 5 hrs by microscopy; format: functional, cell-based; settings: Homo sapiens; summary of the method: as §2
# [30] = system: MDA-MB-231; test: Cytotoxicity against human MDA-MB-231 cells after 24 hrs by MTT assay; format: functional, cell-based; settings: MDA-MB-231, 24 h
# [31] = system: HCT-116; test: Cytotoxicity against human HCT116 cells after 24 hrs by MTT assay; format: functional, cell-based; settings: HCT-116, 24 h
# [32] = system: HUVEC; test: Effect on total akt level in VEGF-stimulated HUVEC pretreated at 10 to 50 umol/L for 30 mins before VEGF addition by Western blot analysis; format: functional, cell-based; settings: Homo sapiens
# [33] = system: HUVEC; test: Antiangiogenic activity against HUVEC assessed as inhibition of VEGF-induced cell migration at 25 umol/L after 20 hrs by Boyden chamber assay; format: functional, cell-based; settings: Homo sapiens
# Summary of the method: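 Boyden chamber, 8.0 µm membrane. HUVECs at 80% confluence serum-starved 12 h in basal medium and suspended at 1 × 10⁶ cells/mL. Pre-treated 30 min at room temperature with DMSO or compound (final 25 µmol/L). After 20 h cells fixed, stained, and counted in five random fields. Triplicate experiments.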
smiles,measurement,setting,value
COc1cc2ccc(=O)oc2cc1OCC(O)CN1CCCCC1 (stereo not given),inhibition,[1],Active
same,inhibition,[2],Active
same,inhibition,[3],Active
same,Activity,[4],inactive
same,inhibition,[5],Active
same,IC50,[6],46.6 µM
same,IC50,[7],78.9 µM
same,inhibition,[8],Active
same,IC50,[9],> 100 µM
same,IC50,[10],30.2 µM
same,IC50,[11],93.9 µM
same,IC50,[12],43.7 µM
same,IC50,[13],35 µM
same,IC50,[14],83.9 µM
same,IC50,[15],63 µM
same,Activity,[16],inactive
same,IC50,[17],> 100 µM
same,Activity,[18],inactive
same,inhibition,[19],Active
same,IC50,[20],42.7 µM
same,IC50,[21],24.2 µM
same,inhibition,[22],Active
same,inhibition,[23],inactive
same,inhibition of growth at 10 µM,[24],31.4%
same,inhibition,[25],Active
same,IC50,[26],42.8 µM
same,inhibition,[27],inactive
same,inhibition of growth at 100 µM,[28],80.7%
same,inhibition,[29],Active
same,IC50,[30],51.6 µM
same,IC50,[31],26.1 µM
same,Activity,[32],inactive
COc1cc2ccc(=O)oc2cc1OCC(O)CN1CCN(C)CC1 (stereo not given),inhibition of growth at 10 µM,[24],0.1%
same,inhibition of growth at 100 µM,[28],3.4%
COc1cc2ccc(=O)oc2cc1OCCN1CCCCC1,inhibition of growth at 10 µM,[24],0.1%
same,inhibition of growth at 100 µM,[28],6.1%
COc1cc2ccc(=O)oc2cc1O [SCOPOLETIN],inhibition,[5],inactive
same,IC50,[6],> 100 µM
same,IC50,[7],> 100 µM
same,inhibition,[8],Active
same,IC50,[9],> 100 µM
same,IC50,[10],> 100 µM
same,IC50,[11],> 100 µM
same,IC50,[12],> 100 µM
same,IC50,[13],> 100 µM
same,IC50,[14],> 100 µM
same,IC50,[15],> 100 µM
same,IC50,[17],> 100 µM
same,inhibition,[33],inactive
same,inhibition,[19],inactive
same,IC50,[20],> 100 µM
same,inhibition,[22],Active
same,inhibition of growth at 10 µM,[24],0%
same,IC50,[26],> 100 µM
same,inhibition of growth at 100 µM,[28],2.1%
same,inhibition,[29],inactive
same,IC50,[30],> 100 µM
same,IC50,[31],> 100 µM
COc1cc2ccc(=O)oc2cc1OCCCCBr,inhibition of growth at 10 µM,[24],11.2%
same,inhibition of growth at 100 µM,[28],16.9%
CCN(CC)CC(O)COc1cc2oc(=O)ccc2cc1OC (stereo not given),inhibition of growth at 10 µM,[24],0.5%
same,inhibition of growth at 100 µM,[28],0.3%
COc1ccc(C(=O)COc2cc3oc(=O)ccc3cc2OC)cc1,IC50,[21],37.5 µM
same,inhibition of growth at 10 µM,[24],7.6%
same,inhibition of growth at 100 µM,[28],85.6%
COc1cc2ccc(=O)oc2cc1OCCCCl,inhibition of growth at 10 µM,[24],0.1%
same,inhibition of growth at 100 µM,[28],9.4%
COc1cc2ccc(=O)oc2cc1OCCN1CCOCC1,inhibition of growth at 10 µM,[24],0%
same,inhibition of growth at 100 µM,[28],1.9%
COc1cc2ccc(=O)oc2cc1OCCN1CCCC1,inhibition of growth at 10 µM,[24],1.9%
same,inhibition of growth at 100 µM,[28],7.9%
CCN(CC)CCOc1cc2oc(=O)ccc2cc1OC,inhibition of growth at 10 µM,[24],0.1%
same,inhibition of growth at 100 µM,[28],3.1%
COc1cc2ccc(=O)oc2cc1OCC(=O)c1ccc(Cl)c(Cl)c1,inhibition of growth at 10 µM,[24],0%
same,inhibition of growth at 100 µM,[28],42.8%
